{"data": "Published values of several laboratories", "target": "G protein-coupled receptor kinase 3 (GRK3, Homo sapiens, UniProt P35626)", "One construct used (P35626 1-688)": "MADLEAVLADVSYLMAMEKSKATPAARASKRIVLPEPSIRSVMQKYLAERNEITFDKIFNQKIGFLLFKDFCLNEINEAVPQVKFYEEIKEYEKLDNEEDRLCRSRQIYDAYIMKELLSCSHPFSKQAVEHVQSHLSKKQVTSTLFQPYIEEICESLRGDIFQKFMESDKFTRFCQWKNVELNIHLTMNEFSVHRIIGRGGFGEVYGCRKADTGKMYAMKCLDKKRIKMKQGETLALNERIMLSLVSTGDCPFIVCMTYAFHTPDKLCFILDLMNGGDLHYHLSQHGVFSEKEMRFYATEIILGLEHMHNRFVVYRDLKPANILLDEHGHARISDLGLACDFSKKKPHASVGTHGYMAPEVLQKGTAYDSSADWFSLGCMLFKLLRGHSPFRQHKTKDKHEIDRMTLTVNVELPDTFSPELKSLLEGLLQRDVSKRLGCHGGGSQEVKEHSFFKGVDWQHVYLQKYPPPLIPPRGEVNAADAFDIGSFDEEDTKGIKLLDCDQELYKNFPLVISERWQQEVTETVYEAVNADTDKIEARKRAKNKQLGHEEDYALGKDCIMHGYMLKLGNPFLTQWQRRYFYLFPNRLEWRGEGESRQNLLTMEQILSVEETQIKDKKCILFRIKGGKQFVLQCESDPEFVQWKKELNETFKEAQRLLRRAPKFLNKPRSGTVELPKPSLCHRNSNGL", "note": "Each line is one published result; the experiments were not run side by side."}
{"SMILES": "Cc1cnn2ncc(-c3ccnc(N(C)C)n3)c2c1", "effect on": "binding", "tested at": "1 µM", "remaining binding [%]": 67}
{"SMILES": "COc1ccc2c(c1)O[C@H](c1ccc(OC)c(OC)c1)C[C@@H]2NC(=O)C1(c2ccc3c(c2)OC(F)(F)O3)CC1", "effect on": "cell-free assay", "method": "competition with immobilised ligand", "tested at": "1 µM", "remaining binding [%]": 100}
{"SMILES": "COc1cnc(Nc2cccc(S(N)(=O)=O)c2)nc1N1CCN(c2ccccc2)C(=O)C1", "effect on": "binding", "method": "competition with immobilised ligand", "tested at": "1 µM", "remaining binding [%]": 70}
{"SMILES": "CN(c1nccc(-c2cnn3ncccc23)n1)C1CC1", "effect on": "binding", "tested at": "1 µM", "remaining binding [%]": 100}
{"SMILES": "FC(F)(F)c1ccc2c(c1)nc(-c1cccnc1)n2C1CC1", "effect on": "cell-free assay", "method": "competition with immobilised ligand", "tested at": "1 µM", "remaining binding [%]": 76}
{"SMILES": "CC1CCCN1c1nccc(-c2cnn3ncccc23)n1 (stereo not drawn)", "effect on": "binding", "tested at": "1 µM", "remaining binding [%]": 100}
{"SMILES": "C[C@@H](c1ccc(-n2cnc3c(N)ncnc32)cc1)N1CCc2nn(C)c(Cc3ccccc3)c2C1=O", "effect on": "binding", "method": "competition with immobilised ligand", "tested at": "0.1 µM", "remaining binding [%]": 87}
{"SMILES": "O=C1CCc2cc(Nc3cc(OC4CCOCC4)c([N+](=O)[O-])cc3Cl)ccc2N1", "effect on": "cell-free assay", "method": "competition with immobilised ligand", "tested at": "1 µM", "remaining binding [%]": 100}
{"SMILES": "c1cncc(-c2cccc(Nc3nccc(NC4CCCCC4)n3)c2)c1", "effect on": "binding", "method": "competition with immobilised ligand", "tested at": "10 µM", "remaining binding [%]": 99}
{"SMILES": "O=C(c1ccc(Nc2ncc(Cl)c(-c3ccc(Cl)s3)n2)cc1)N1CCC(N2CCCC2)CC1", "effect on": "binding", "method": "competition with immobilised ligand", "tested at": "1 µM", "remaining binding [%]": 46}
{"SMILES": "CN(C)c1ncc(F)c(-c2cnn3ncccc23)n1", "effect on": "binding", "tested at": "1 µM", "remaining binding [%]": 100}
{"SMILES": "C[C@H](c1ccnc(Nc2nc3ccc(-c4cc(N(C)C)ncn4)cc3[nH]2)c1)N1CCN(C(=O)CC(F)(F)F)CC1", "effect on": "cell-free assay", "method": "competition with immobilised ligand", "tested at": "0.1 µM", "remaining binding [%]": 100}
{"SMILES": "F[C@@H]1CCN(c2nccc(-c3cnn4ncccc34)n2)C1", "effect on": "binding", "tested at": "1 µM", "remaining binding [%]": 13}
{"SMILES": "O=C(NCCCN1CCOCC1)c1ccc(Nc2ncc(Cl)c(-c3ccc(Cl)s3)n2)cc1", "effect on": "binding", "method": "competition with immobilised ligand", "tested at": "1 µM", "remaining binding [%]": 51}
{"SMILES": "C[C@@H]1CCN(c2nccc(-c3cnn4ncccc34)n2)C1", "effect on": "binding", "tested at": "1 µM", "remaining binding [%]": 56}
{"SMILES": "Cc1cnc(Nc2ccc(C(=O)N3CCC(N4CCCC4)CC3)cc2)nc1-c1cc2ccccc2s1", "effect on": "binding", "method": "competition with immobilised ligand", "tested at": "1 µM", "remaining binding [%]": 73}
{"SMILES": "Nc1cnc(N2CCc3cc(S(=O)(=O)Nc4c(F)cc(Cl)cc4F)cc(N4CCCC4=O)c32)nc1", "effect on": "cell-free assay", "method": "competition with immobilised ligand", "tested at": "1 µM", "remaining binding [%]": 100}
{"SMILES": "O=C(NCC1CCOCC1)c1n[nH]cc1NC(=O)c1c(F)cccc1F", "effect on": "binding", "method": "competition with immobilised ligand", "tested at": "1 µM", "remaining binding [%]": 44}
{"SMILES": "C=CC(=O)N1CCC(C(=O)NCC(=O)N2CCN(c3nc(-c4cnc(N)nc4C(F)F)nc(N4CCOCC4)n3)CC2)CC1", "effect on": "binding", "method": "competition with immobilised ligand", "tested at": "1 µM", "remaining binding [%]": 100}
{"SMILES": "O=C(Nc1ccc(Oc2ccc(F)cc2)cc1)N1CCc2ncccc2[C@H]1c1ccc(F)cc1", "effect on": "cell-free assay", "method": "competition with immobilised ligand", "tested at": "1 µM", "remaining binding [%]": 95}
{"SMILES": "FC(F)(F)Oc1cccc(-c2cnc3ccc(-c4ccncc4)nn23)c1", "effect on": "cell-free assay", "method": "competition with immobilised ligand", "tested at": "5 µM", "remaining binding [%]": 99}
